According to ChEMBL document CHEMBL1671627, “Increasing trends in antimicrobial resistance among clinically important anaerobes and Bacteroides fragilis isolates causing nosocomial infections: emerging resistance to carbapenems” (2008):
Values after ≈ are worked out from the molar mass of the structure shown.

Columns and labels:
[1] = tested on: Parvimonas micra; assay: Antibacterial activity against beta-lactamase producing Micromonas micros assessed as resistant isolates by CLSI agar dilution method in presence of clavulanate; type: functional
Method in brief: (§1)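 207 nonduplicate anaerobic blood isolates from patients with bloodstream infections at NTUH, collected January–December 2006. MICs were determined by agar dilution following CLSI guidelines. Inocula were applied with a Steers replicator onto supplemented Brucella blood agar and incubated 48 h at 35°C in an anaerobic chamber. MIC was the lowest concentration inhibiting growth. B. fragilis ATCC 25285, B. thetaiotaomicron ATCC 29741 and E. lentum ATCC 43055 served as controls in each run.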

[2] = tested on: Phocaeicola vulgatus; assay: Antibacterial activity against beta-lactamase producing Bacteroides vulgatus assessed as resistant isolates by CLSI agar dilution method in presence of clavulanate; type: functional; method in brief: as §1
[3] = tested on: Prevotella buccae; assay: Antibacterial activity against Prevotella buccae assessed as resistant isolates by CLSI agar dilution method in presence of clavulanate; type: functional, Segatella buccae; method in brief: as §1
[4] = tested on: Peptostreptococcus anaerobius; assay: Antibacterial activity against beta-lactamase producing Peptostreptococcus anaerobius by CLSI agar dilution method in presence of clavulanate; type: functional
Method in brief: (§2)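 CLSI agar dilution MICs for anaerobic blood isolates (nonduplicate) collected from bloodstream-infection patients at a Taiwanese tertiary hospital, January–December 2006. Isolates were spotted by Steers replicator onto supplemented Brucella blood agar and incubated anaerobically for 48 h at 35°C. MIC was the lowest drug concentration inhibiting growth. Each run included B. fragilis ATCC 25285, B. thetaiotaomicron ATCC 29741 and E. lentum ATCC 43055 as quality-control strains.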

[5] = tested on: Prevotella bivia; assay: Antibacterial activity against Prevotella bivia by CLSI agar dilution method in presence of clavulanate; type: functional
Method in brief: (§3)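 Agar dilution per CLSI guidelines on nonduplicate anaerobic bloodstream isolates collected at NTUH, January to December 2006. Isolates were spotted by Steers replicator onto supplemented Brucella blood agar and incubated anaerobically for 48 h at 35°C. MIC was the lowest drug concentration that inhibited growth. B. fragilis ATCC 25285, B. thetaiotaomicron ATCC 29741 and E. lentum ATCC 43055 were run as QC in each run.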

[6] = tested on: Bacteroides caccae; assay: Antibacterial activity against beta-lactamase producing Bacteroides caccae by CLSI agar dilution method in presence of clavulanate; type: functional; method in brief: as §3
[7] = tested on: Clostridium perfringens; assay: microbe, parasite or virus in culture; type: functional
[8] = tested on: Fusobacterium mortiferum; assay: Antibacterial activity against Fusobacterium mortiferum by CLSI agar dilution method in presence of clavulanate; type: functional; method in brief: as §3
[9] = tested on: Peptoniphilus asaccharolyticus; assay: Antibacterial activity against beta-lactamase producing Peptoniphilus asaccharolyticus assessed as susceptible isolates by CLSI agar dilution method in presence of clavulanate; type: functional; method in brief: as §2
[10] = tested on: Peptostreptococcus anaerobius; assay: Antibacterial activity against beta-lactamase producing Peptostreptococcus anaerobius by CLSI agar dilution method in presence of Tazobactam; type: functional; method in brief: as §2
[11] = tested on: Peptostreptococcus anaerobius; assay: Antibacterial activity against beta-lactamase producing Peptostreptococcus anaerobius assessed as resistant isolates by CLSI agar dilution method; type: functional
[12] = tested on: Clostridium septicum; assay: Antibacterial activity against beta-lactamase producing Clostridium septicum by CLSI agar dilution method in presence of Tazobactam; type: functional; method in brief: as §2
[13] = tested on: Bacteroides thetaiotaomicron; assay: Antibacterial activity against beta-lactamase producing Bacteroides thetaiotaomicron by CLSI agar dilution method; type: functional
[14] = tested on: Bacteroides fragilis; assay: Antibacterial activity against Bacteroides fragilis assessed as resistant isolates by CLSI agar dilution method in presence of Tazobactam; type: functional; method in brief: as §1
[15] = tested on: Peptoniphilus asaccharolyticus; assay: Antibacterial activity against beta-lactamase producing Peptoniphilus asaccharolyticus assessed as resistant isolates by CLSI agar dilution method; type: functional
[16] = tested on: Fusobacterium mortiferum; assay: Antibacterial activity against Fusobacterium mortiferum by CLSI agar dilution method; type: functional
[17] = tested on: Finegoldia magna; assay: Antibacterial activity against beta-lactamase producing Finegoldia magna assessed as susceptible isolates by CLSI agar dilution method in presence of Tazobactam; type: functional; method in brief: as §2
[18] = tested on: Peptostreptococcus anaerobius; assay: Antibacterial activity against beta-lactamase producing Peptostreptococcus anaerobius by CLSI agar dilution method; type: functional
[19] = tested on: Fusobacterium varium; assay: Antibacterial activity against Fusobacterium varium assessed as resistant isolates by CLSI agar dilution method in presence of Tazobactam; type: functional; method in brief: as §1
[20] = tested on: Clostridium paraputrificum; assay: Antibacterial activity against beta-lactamase producing Clostridium paraputrificum by CLSI agar dilution method in presence of Tazobactam; type: functional; method in brief: as §2
[21] = tested on: Phocaeicola vulgatus; assay: Antibacterial activity against beta-lactamase producing Bacteroides vulgatus assessed as susceptible isolates by CLSI agar dilution method in presence of Tazobactam; type: functional; method in brief: as §2
[22] = tested on: Bacteroides thetaiotaomicron; assay: Antibacterial activity against beta-lactamase producing Bacteroides thetaiotaomicron assessed as susceptible isolates by CLSI agar dilution method in presence of Tazobactam; type: functional; method in brief: as §3
[23] = tested on: Bacteroides fragilis; assay: Antibacterial activity against Bacteroides fragilis assessed as susceptible isolates by CLSI agar dilution method; type: functional
[24] = tested on: Fusobacterium nucleatum; assay: Antibacterial activity against Fusobacterium nucleatum assessed as susceptible isolates by CLSI agar dilution method; type: functional
[25] = tested on: Peptoniphilus asaccharolyticus; assay: Antibacterial activity against beta-lactamase producing Peptoniphilus asaccharolyticus by CLSI agar dilution method in presence of Tazobactam; type: functional; method in brief: as §2
[26] = tested on: Parvimonas micra; assay: Antibacterial activity against beta-lactamase producing Micromonas micros assessed as susceptible isolates by CLSI agar dilution method; type: functional
[27] = tested on: Fusobacterium varium; assay: Antibacterial activity against Fusobacterium varium assessed as susceptible isolates by CLSI agar dilution method in presence of Tazobactam; type: functional; method in brief: as §3
[28] = tested on: Prevotella intermedia; assay: Antibacterial activity against Prevotella intermedia assessed as resistant isolates by CLSI agar dilution method in presence of Tazobactam; type: functional; method in brief: as §1
[29] = tested on: Prevotella buccae; assay: Antibacterial activity against Prevotella buccae assessed as susceptible isolates by CLSI agar dilution method; type: functional, Segatella buccae
[30] = tested on: Fusobacterium varium; assay: Antibacterial activity against Fusobacterium varium assessed as susceptible isolates by CLSI agar dilution method; type: functional
[31] = tested on: Clostridium paraputrificum; assay: Antibacterial activity against beta-lactamase producing Clostridium paraputrificum by CLSI agar dilution method; type: functional

Question: With `CC1(C)S[C@@H]2[C@H](NC(=O)[C@H](N)c3ccc(O)cc3)C(=O)N2[C@H]1C(=O)O` [AMOXICILLIN] as the compound, how does the Activity [1] read?
Answer: The Activity was 3%.

Question: And the Activity [2]?
Answer: The Activity was 30%.

Question: What about the Activity [3] of the same compound?
Answer: Its Activity is 6%.

Question: And the MIC50 [4]?
Answer: Its MIC50 is 0.25 µg/mL.

Question: What about the MIC90 [4] of the same compound?
Answer: Its MIC90 is 2 µg/mL.

Question: What about the MIC50 [5] of the same compound?
Answer: Its MIC50 is 4 µg/mL.

Question: What about the MIC90 [5] of the same compound?
Answer: The MIC90 was 16 µg/mL.

Question: And the MIC50 [6]?
Answer: The MIC50 was 8 µg/mL.

Question: What about the MIC90 [6] of the same compound?
Answer: Its MIC90 is 32 µg/mL.

Question: What about the MIC50 [7] of the same compound?
Answer: Its MIC50 is 0.5 µg/mL (≈ 1.37 µM).

Question: And the MIC90 [7]?
Answer: The MIC90 was 2 µg/mL (≈ 5.47 µM).

Question: What about the MIC50 [8] of the same compound?
Answer: The MIC50 was 2 µg/mL.

Question: And the MIC90 [8]?
Answer: Its MIC90 is 4 µg/mL.

Question: What about the Activity [9] of the same compound?
Answer: The Activity was 94%.

Question: How did the MIC [10] turn out when `CCN1CCN(C(=O)N[C@@H](C(=O)N[C@@H]2C(=O)N3[C@@H]2SC(C)(C)[C@@H]3C(=O)O)c2ccccc2)C(=O)C1=O` [PIPERACILLIN] was run?
Answer: Its MIC is 0.03 µg/mL.

Question: And the MIC50 [10]?
Answer: The MIC50 was 0.03 µg/mL.

Question: What about the MIC90 [10] of the same compound?
Answer: Its MIC90 is 2 µg/mL.

Question: And the Activity [11]?
Answer: Its Activity is 3%.

Question: What about the MIC50 [12] of the same compound?
Answer: The MIC50 was 0.5 µg/mL.

Question: And the MIC90 [12]?
Answer: Its MIC90 is 2 µg/mL.

Question: What about the MIC50 [13] of the same compound?
Answer: Its MIC50 is 32 µg/mL (≈ 61.8 µM).

Question: What about the MIC90 [13] of the same compound?
Answer: The MIC90 was > 128 µg/mL.

Question: And the Activity [14]?
Answer: The Activity was 2%.

Question: And the Activity [15]?
Answer: Its Activity is 3%.

Question: And the MIC50 [16]?
Answer: Its MIC50 is 2 µg/mL (≈ 3.86 µM).

Question: And the MIC90 [16]?
Answer: The MIC90 was 8 µg/mL (≈ 15.5 µM).

Question: What about the Activity [17] of the same compound?
Answer: Its Activity is 97%.

Question: And the MIC50 [18]?
Answer: Its MIC50 is 0.12 µg/mL (≈ 0.232 µM).

Question: What about the MIC90 [18] of the same compound?
Answer: The MIC90 was 8 µg/mL (≈ 15.5 µM).

Question: And the Activity [19]?
Answer: The Activity was 0%.

Question: What about the MIC50 [20] of the same compound?
Answer: The MIC50 was 0.5 µg/mL.

Question: And the MIC90 [20]?
Answer: Its MIC90 is 2 µg/mL.

Question: And the Activity [21]?
Answer: Its Activity is 96%.

Question: What about the Activity [22] of the same compound?
Answer: The Activity was 93%.

Question: And the Activity [23]?
Answer: The Activity was 62%.

Question: What about the Activity [24] of the same compound?
Answer: Its Activity is 90%.

Question: What about the MIC [25] of the same compound?
Answer: The MIC was 0.03 µg/mL.

Question: What about the MIC50 [25] of the same compound?
Answer: The MIC50 was 0.03 µg/mL.

Question: And the MIC90 [25]?
Answer: The MIC90 was 2 µg/mL.

Question: What about the Activity [26] of the same compound?
Answer: The Activity was 97%.

Question: And the Activity [27]?
Answer: Its Activity is 100%.

Question: What about the Activity [28] of the same compound?
Answer: The Activity was 0%.

Question: And the Activity [29]?
Answer: The Activity was 71%.

Question: What about the Activity [30] of the same compound?
Answer: Its Activity is 90%.

Question: What about the MIC50 [31] of the same compound?
Answer: The MIC50 was 0.25 µg/mL (≈ 0.483 µM).

Question: And the MIC90 [31]?
Answer: Its MIC90 is 2 µg/mL (≈ 3.86 µM).
